Data as given in ChEMBL document CHEMBL1144069, “Cytotoxic activities of hypocretenolides from Leontodon hispidus” (J Nat Prod, 1999).
Calls of active or inactive are those of the source. No cut-off for these calls is given here.

Experiments:
HEp-2 [1] = test: Cytotoxicity against human HEP2 cells after 72 hrs by [3H]thymidine incorporation assay; format: functional, cell-based
Outline: (§1)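 Adherent tumor cells (100 µL at 1 × 10^6 cells/mL) were overlaid with 100 µL of medium containing compound in the 0.25–4.00 µM range (0.1% final DMSO). The medium control had no compound. Cells were incubated for 24, 48 or 72 h at 37 °C and 5% CO2, then pulsed 24 h with 3H-thymidine. They were harvested onto glass filters and counted by liquid scintillation. Three wells per point, on three separate days (n = 9). IC50 was taken graphically.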

CD34+ cell [2] = test: Antiproliferative activity against CSF and human recombinant erythropoietin-induced human CD34+ cells proliferation assessed as inhibition of BFU-erythroid formation at 1 uM after 12 days by clonogenic assay; format: functional, cell-based
Outline: (§2)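 Human CD34+ cells were immunomagnetically selected from mononuclear cells, with purity checked by FACS. They were plated at 2 × 10^3 cells/dish in Iscove's 0.8% methylcellulose with 30% FCS. Stimulation used 3 U/mL rhEPO plus 10% agar-stimulated leukocyte-conditioned medium. Final concentrations were 0.25–2.00 µM. Dishes were run in duplicate and repeated once (n = 4). CFU-E and mature BFU-E were scored at 12 days; primitive BFU-E and CFU-GM (>50 cells) at 18 days. IC50 was read graphically.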

ZR-75-1 [3] = test: Cytotoxicity against human ZR-75-1 cells after 24 hrs by [3H]thymidine incorporation assay; format: functional, cell-based
Outline: (§3)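 Adherent tumour cells at 1 × 10^6 cells/mL (100 µL per well) overlaid with an equal volume of medium carrying test substance across 0.25–4.00 µM. Medium-only controls. Incubated 24, 48 or 72 h at 37 °C, 5% CO2, then pulsed 24 h with 3H-thymidine and harvested onto glass filters for scintillation counting. Final DMSO 0.1%. Triplicate wells, three days (n = 9). IC50 read graphically from each experiment's dose curve.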

CD34+ cell [4] = test: (§4) Antiproliferative activity against CSF and human recombinant erythropoietin-induced human CD34+ cells proliferation assessed as inhibition of CFU-erythroid formation after 12 days by clonogenic assay; format: functional; outline: as §2
[5] = as §4; format: functional, CD34+ cell; outline: as §2
CD34+ cell [6] = test: Antiproliferative activity against CSF and human recombinant erythropoietin-induced human CD34+ cells proliferation assessed as inhibition of BFU-erythroid formation after 12 days by clonogenic assay; format: functional, cell-based; outline: as §2
[7] = Cytotoxicity against human SK37 cells after 72 hrs by [3H]thymidine incorporation assay; format: functional, cell-based; outline: as §1
MCF7 [8] = test: Cytotoxicity against human MCF7 cells after 72 hrs by [3H]thymidine incorporation assay; format: functional, cell-based; outline: as §1
[9] = Antiproliferative activity against CSF and human recombinant erythropoietin-induced human CD34+ cells proliferation assessed as inhibition of BFU-erythroid formation at 0.5 uM after 12 days by clonogenic assay; format: functional, CD34+ cell; parameters: scale not given: the % may be the effect or the level left; outline: as §2
[10] = Antiproliferative activity against CSF and human recombinant erythropoietin-induced human CD34+ cells proliferation assessed as inhibition of CFU-GM formation at 0.5 uM after 18 days by clonogenic assay; parameters: scale not given: the % may be the effect or the level left
CD34+ cell [11] = test: Antiproliferative activity against CSF and human recombinant erythropoietin-induced human CD34+ cells proliferation assessed as inhibition of CFU-erythroid formation at 1 uM after 12 days by clonogenic assay; format: functional, cell-based; outline: as §2
OVCAR-3 [12] = test: Cytotoxicity against human OVCAR-3 cells after 24 hrs by [3H]thymidine incorporation assay; format: functional, cell-based; outline: as §1
HEp-2 [13] = test: Cytotoxicity against human HEP2 cells after 48 hrs by [3H]thymidine incorporation assay; format: functional, cell-based; outline: as §1
HL-60 = test: Cytotoxicity against human HL-60 cells after 5 hrs by MTT assay; format: functional, cell-based; conditions: HL-60, 5 h
Outline: (§5)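 Leukemic cells at 0.5 × 10^6 cells/mL in RPMI were exposed to 0.01–2.00 µM compound (0.1% final DMSO) at 37 °C and 5% CO2. Viability was measured as MTT formazan, dissolved in DMSO and read at 550 and 630 nm. Three wells per point, on three separate days (n = 9). IC50 was taken graphically from per-experiment dose curves.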

OVCAR-3 [14] = test: Cytotoxicity against human OVCAR-3 cells after 48 hrs by [3H]thymidine incorporation assay; format: functional, cell-based; outline: as §1
[15] = Cytotoxicity against human GTB cells after 5 hrs by MTT assay; format: functional, cell-based; outline: as §5
SW872 [16] = test: Cytotoxicity against human SW872 cells after 24 hrs by [3H]thymidine incorporation assay; format: functional, cell-based; outline: as §1
CD34+ cell [17] = test: Antiproliferative activity against CSF and human recombinant erythropoietin-induced human CD34+ cells proliferation assessed as inhibition of CFU-GM formation after 18 days by clonogenic assay
SW872 [18] = test: Cytotoxicity against human SW872 cells after 48 hrs by [3H]thymidine incorporation assay; format: functional, cell-based; outline: as §1
[19] = Cytotoxicity against human SK MEL28 cells after 72 hrs by [3H]thymidine incorporation assay; format: functional, cell-based; conditions: SK-MEL-28; outline: as §1
[20] = Cytotoxicity against human SK37 cells after 48 hrs by [3H]thymidine incorporation assay; format: functional, cell-based; outline: as §1
HEp-2 [21] = test: Cytotoxicity against human HEP2 cells after 24 hrs by [3H]thymidine incorporation assay; format: functional, cell-based; outline: as §1
A-431 [22] = test: Cytotoxicity against human A431 cells after 24 hrs by [3H]thymidine incorporation assay; format: functional, cell-based; outline: as §1
ZR-75-1 [23] = test: Cytotoxicity against human ZR-75-1 cells after 72 hrs by [3H]thymidine incorporation assay; format: functional, cell-based; outline: as §3
[24] = Cytotoxicity against human SK MEL28 cells after 24 hrs by [3H]thymidine incorporation assay; format: functional, cell-based; conditions: SK-MEL-28; outline: as §1
MCF7 [25] = test: Cytotoxicity against human MCF7 cells after 24 hrs by [3H]thymidine incorporation assay; format: functional, cell-based; outline: as §1
[26] = Antiproliferative activity against CSF and human recombinant erythropoietin-induced human CD34+ cells proliferation assessed as inhibition of CFU-erythroid formation at 0.5 uM after 12 days by clonogenic assay; format: functional, CD34+ cell; parameters: scale not given: the % may be the effect or the level left; outline: as §2
OVCAR-3 [27] = test: Cytotoxicity against human OVCAR-3 cells after 72 hrs by [3H]thymidine incorporation assay; format: functional, cell-based; outline: as §1
ZR-75-1 [28] = test: Cytotoxicity against human ZR-75-1 cells after 48 hrs by [3H]thymidine incorporation assay; format: functional, cell-based; outline: as §3
SW872 [29] = test: Cytotoxicity against human SW872 cells after 72 hrs by [3H]thymidine incorporation assay; format: functional, cell-based; outline: as §3
A-431 [30] = test: Cytotoxicity against human A431 cells after 72 hrs by [3H]thymidine incorporation assay; format: functional, cell-based; outline: as §1
[31] = Cytotoxicity against human SK37 cells after 24 hrs by [3H]thymidine incorporation assay; format: functional, cell-based; outline: as §1
A-431 [32] = test: Cytotoxicity against human A431 cells after 48 hrs by [3H]thymidine incorporation assay; format: functional, cell-based; outline: as §1
[33] = Cytotoxicity against human SK MEL28 cells after 48 hrs by [3H]thymidine incorporation assay; format: functional, cell-based; conditions: SK-MEL-28; outline: as §1
MCF7 [34] = test: Cytotoxicity against human MCF7 cells after 48 hrs by [3H]thymidine incorporation assay; format: functional, cell-based; outline: as §1

For `C=C(C(=O)O[C@@H]1[C@@H](O)[C@H](O)[C@@H](OCC2=C3C(=O)C=C(C)[C@@]34C[C@@H](CC2)C(=C)C(=O)O4)O[C@H]1CO)[C@@H]1CCC(CO)=C2C(=O)C=C(C)[C@@]2(O)C1`, the IC50 (HEp-2 [1]) was 600 nM, the Activity (CD34+ cell [2]) was “Active” and the IC50 (ZR-75-1 [3]) was 300 nM. For the same molecule, the Activity (CD34+ cell [4]) was “Dose-dependent effect”, the IC100 [5] was 2 µM and the Activity (CD34+ cell [6]) was “Dose-dependent effect”. The IC50 [7] was 700 nM, the IC50 (MCF7 [8]) was 400 nM and the Activity [9] was 60%. For the same molecule, the Activity [10] was 60%, the Activity (CD34+ cell [11]) was “Active” and the IC50 (OVCAR-3 [12]) was 900 nM. It also gave an IC50 (HEp-2 [13]) of 700 nM, an IC50 (HL-60) of 100 nM and an IC50 (OVCAR-3 [14]) of 1000 nM. The IC50 [15] was 70 nM, the IC50 (SW872 [16]) was 1500 nM and the Activity (CD34+ cell [17]) was “Dose-dependent effect”. It also gave an IC50 (SW872 [18]) of 1400 nM, an IC50 [19] of 400 nM and an IC50 [20] of 900 nM. The IC50 (HEp-2 [21]) was 800 nM, the IC50 (A-431 [22]) was 700 nM and the IC50 (ZR-75-1 [23]) was 500 nM. The IC50 [24] was 1300 nM, the IC50 (MCF7 [25]) was 500 nM and the Activity [26] was 60%. The IC50 (OVCAR-3 [27]) was 1000 nM, the IC50 (ZR-75-1 [28]) was 300 nM and the IC50 (SW872 [29]) was 1400 nM. The IC50 (A-431 [30]) was 500 nM, the IC50 [31] was 1300 nM and the IC50 (A-431 [32]) was 700 nM. The IC50 [33] was 900 nM and the IC50 (MCF7 [34]) was 300 nM.
